The values that follow come from paper PMC7114315 (Antiviral Research, 2010).

Where two headings read alike, the source gives them in different places.

Series [1] has as its system SARS-CoV. The settings on record: read-out: IC50 on SARS-CoV; cited from earlier work.
Series [2] in a line: Cell viability by MTT assay. Type of series: cell-based, Felis catus. The conditions noted are these: cat (Felis catus), fcwf-4 cells. A digest of the protocol: (§1)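 fcwf-4 cells grown in DMEM with 5% FBS, penicillin/streptomycin, 5% CO2, 37 °C; 20,000 cells/well seeded, 24 h at 37 °C to confluence. Test compounds (in DMSO or double distilled water), twofold serially diluted, applied 72 h. MTT ([…]) 4 h at 37 °C, lysis overnight at room temperature, absorbance 570/655 nm. Viability = treated/untreated OD × 100; CC50 = 50% viability reduction; triplicate.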
For orientation: Formazan colour is commonly taken as a measure of viable cells.

Series [3] concerns fcwf-4 cells. In words: Cell viability by MTT assay. The settings on record: for Cytotoxic effect under the tested concentrations: three days of treatment, Fig. 1; for CC50: fcwf-4 cells, 72 h, MTT. The series is classed as cell-based, Felis catus. A digest of the protocol: as §1
Series [4] has as its system FCoV (NTU156) in fcwf-4 cells. The experiment in a line: microbe, parasite or virus in culture. Type of series: cell-based, feline coronavirus.
Series [5] has as its system FCoV (NTU156) in fcwf-4 cells. Type of series: cell-based, feline coronavirus.
For series [6] the following is noted: 9 clinical healthy FCoV-shedding cats, 6.25 mg to 50 mg/kg/day per os, preliminary.

What is called IC50 is the concentration that gives 50% inhibition. A word on the CC50: it is the concentration giving 50% cytotoxicity. Higher therefore signals better tolerance by the cells.

As to `Cc1c(O)cccc1C(=O)N[C@@H](CSc1ccccc1)[C@H](O)CN1C[C@H]2CCCC[C@H]2C[C@H]1C(=O)NC(C)(C)C` [Nelfinavir, nelfinavir], the IC50 in series [1] is 0.048 µM; in series [4] (Alphacoronavirus 1, 72 h) it was 8.19 µM. In series [2], this compound returned a cytotoxic concentration (CC50) at 72 h of 11.5 µM. Further, the “Cytotoxic effect under the tested concentrations” value (shortened to “Cytotoxic effect”) in series [3] was “dramatic cytotoxic effect”. Besides, in series [5], the “Number of CPE foci compared with untreated groups” value is listed as “significantly inhibited the number of CPE foci”. For the same compound, in series [5] (only the highest concentration, 9.41 μM, P < 0.001, […]), the “Induction of CPE foci” value was “significantly blocked the induction of CPE foci”. Also, in series [6], the “Side effects (e.g., diarrhea or nausea)” value was “no obviously side effects”.

With `Nc1nc2c(ncn2COCCO)c(=O)[nH]1` [Acyclovir, acyclovir], in series [2], the CC50 at 72 h is ≥ 888 µM.

As to `CN(C)CCCN1c2ccccc2Sc2ccccc21` [Promazine, promazine], the CC50 at 72 h in series [2] is ≥ 0.1 µM.

`CC(C)(C)NC(=O)[C@@H]1C[C@@H]2CCCC[C@@H]2CN1C[C@@H](O)[C@H](Cc1ccccc1)NC(=O)[C@H](CC(N)=O)NC(=O)c1ccc2ccccc2n1` [Saquinavir, saquinavir]: in series [2], it took 95.8 µM to reach half-maximal cytotoxicity (CC50 at 72 h). Also, the “Cytotoxic effect” value in series [3] was “dramatic cytotoxic effect”.

For the compound `O=C1Nc2ccc(Cl)cc2[C@@](C#CC2CC2)(C(F)(F)F)O1` [Efavirenz, efavirenz], the CC50 at 72 h in series [2] amounted to 52.1 µM. The “Cytotoxic effect” value in series [3] is “dramatic cytotoxic effect”.

Take `Nc1ccn([C@@H]2CS[C@H](CO)O2)c(=O)n1` [Lamivudine, lamivudine]: the CC50 at 72 h in series [2] is ≥ 27.3 µM.

In series [2], `Cc1cc(O)c2c(c1)C(=O)c1cc(O)cc(O)c1C2=O` [Emodin, emodin] registered a CC50 at 72 h of 67.4 µM. In addition, in series [3], the “Cytotoxic effect” value is “dramatic cytotoxic effect”.

`CC(C)(C)NC(=O)[C@@H]1CN(Cc2cccnc2)CCN1C[C@@H](O)C[C@@H](Cc1ccccc1)C(=O)N[C@H]1c2ccccc2C[C@H]1O` [Indinavir, indinavir]: the CC50 at 72 h in series [2] was ≥ 70.2 µM.

In the case of `NC(=O)c1ncn([C@@H]2O[C@H](CO)[C@@H](O)[C@H]2O)n1` [Ribavirin, ribavirin], the CC50 at 72 h in series [2] was ≥ 409 µM.

For `Cc1ccnc2c1NC(=O)c1cccnc1N2C1CC1` [Nelvirapine, nelvirapine], the CC50 in series [3] is ≥ 46.9 µM.

Consider `Cc1cn([C@H]2C=C[C@@H](CO)O2)c(=O)[nH]c1=O` [Stavudine, stavudine], for which, in series [2], the CC50 at 72 h was ≥ 55.8 µM.

As for `O=c1[nH]c(=O)n([C@H]2C[C@H](O)[C@@H](CO)O2)cc1I` [Idoxuridine, idoxuridine], the CC50 at 72 h in series [2] was ≥ 141 µM.

Regarding Galanthus nivalis agglutinin, in series [3], the CC50 is ≥ 0.00192 µM. The IC50 in series [4] was 8.8e-06 µM. Also, the “Inhibition of CPE foci, concentration-dependence” value in series [5] (all four concentrations, […]) is recorded as “strong inhibitory activities at all four concentrations”.

As for `COC(=O)N[C@H](C(=O)N[C@@H](Cc1ccccc1)[C@@H](O)CN(Cc1ccc(-c2ccccn2)cc1)NC(=O)[C@@H](NC(=O)OC)C(C)(C)C)C(C)(C)C` [Atazanavir, atazanavir], the CC50 at 72 h in series [2] is 48.6 µM. Further, the “Cytotoxic effect” value in series [3] is “dramatic cytotoxic effect”.
